Data as given in publication PMC7669743 (Inorganic chemistry, 2020).
Where two headings read alike, the source gives them in different places. Marks after values point to notes of the source that are not given here. Each block holds one compound with its values, some of them ahead of it.

Tests used:
[1] = test system: SK-MEL-28 malignant melanoma cells; test: Dark cytotoxicity and photocytotoxicity in normoxia; assay type: cell-based, human
[2] = cited from earlier work
[3] = cited from earlier work; remark: listed apart in the source
SK-MEL-28 cells = test: Dark cytotoxicity and photocytotoxicity in hypoxia; assay type: cell-based, human; conditions: for EC50: read-out: dark EC50 in hypoxia, hypoxia 1% O2, dark
In short: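 SK-MEL-28 melanoma cells, 10,000 per well, pre-incubated 2–3 h at 1% O2 (5% CO2, 37 °C). Dosed 1 nM–300 μM, held 21–26 h at 1% O2, then film-sealed and given dark or light treatment. Cells returned to normoxia for 2 days, then resazurin (~60 μM final) for 4 h. EC50 came from zero-bottom log-logistic fits, PI as dark/light EC50.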

Lipophilicity = assay type: physicochemical; conditions: pH 7.4, phosphate buffer / 1-octanol, chloride salts
In short: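 Modified shake-flask method. 10 mM saline-free phosphate buffer (pH 7.4) and 1-octanol were mutually pre-saturated at 1:4 by shaking at 230 rpm for 24 h (~20 °C). Chloride salts at 50 μM in saturated octanol plus saturated buffer (1:1) were shaken 200 times and centrifuged (~10,000 × g, 2 min). Each phase was read by absorbance at its longest-wavelength maximum (400–600 nm) against a standard curve. Log D is the log of the octanol/buffer concentration ratio.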

[4] = Solubility in high ionic strength aqueous media; assay type: physicochemical; conditions: for solubility in aqueous media relative to the dmb analogs: high ionic strength aqueous media, in words; for solubility in high ionic strength aqueous media: fully soluble
[5] = test system: amelanotic SK-MEL-28 human cells; test: Fluence dependence of photocytotoxicity in normoxia; assay type: cell-based
[6] = Singlet oxygen sensitization quantum yield; assay type: physicochemical; conditions: acetonitrile
In short: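 PF6- salts were used at 5–20 μM in acetonitrile distilled over calcium hydride, air-saturated. The 1O2 phosphorescence band (~1276 nm) was integrated using NIR PMT detection. Quantum yield was calculated by relative actinometry against [Ru(bpy)3]2+ (Φ = 0.56, aerated MeCN), using emission integrals and absorbance at the excitation wavelength. The refractive-index ratio was 1 because both solutions were in acetonitrile.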

female C57BL/6J mice = test: Maximum tolerated dose; conditions: intraperitoneal, doses 25–200 mg kg^−1, 2-week observation
[7] = read-out: dark EC50, dark (sham) treatment, SK-MEL-28
[8] = read-out: light EC50, visible light, visible 400–700 nm, 100 J cm^−2, ~20 mW cm^−2

Compound: [Os+2].c1ccc(-c2ccccn2)nc1.c1ccc(-c2ccccn2)nc1.c1ccc(-c2ccccn2)nc1 [[Os(bpy)3]^2+, [Os(bpy)3]Cl2, reference compound]
- EC50 [1, 7]: > 100 µM
- singlet oxygen quantum yield ΦΔ ([2]; acetonitrile, room temperature, excitation 479 nm, literature value ref 83): 0.22 (479)^a

Compound: Cc1cccc(-c2cccc(C)n2)n1.Cc1cccc(-c2cccc(C)n2)n1.[Cl-].[Cl-].[Ru+2].c1ccc2c(-c3nc4c5cccnc5c5ncccc5c4[nH]3)cccc2c1 [[Ru(6,6′-dmb)2(1-NIP)]Cl2]
- PI (PIvis) in hypoxia ([3]; 1% O2, visible light): 15

Compound: [Ru+2].c1ccc(-c2ccccn2)nc1.c1ccc(-c2ccccn2)nc1.c1ccc(-c2ccccn2)nc1 [[Ru(bpy)3]^2+]
- singlet oxygen quantum yield ΦΔ of the standard ([2]; aerated MeCN): 0.56

Compound: [Os(bpy)2(IP-2T)]Cl2 [1–2T]
- EC50 [1, 7]: 42.2 µM
- EC50 (SK-MEL-28 cells): 76.9 µM

- log Do/w (Lipophilicity): amphiphilic
- solubility in aqueous media relative to the dmb analogs [4]: less soluble
Compound: [Os(bpy)2(IP-3T)]Cl2 [1–3T]
- EC50 [1, 7]: 45.8 µM
- EC50 (SK-MEL-28 cells): 71.9 µM

Compound: [Os(bpy)2(IP-4T)]Cl2 [1–4T]
- fold improvement over 2–4T ([5]; PDT dose product EC50, normoxia): ≥ 5 fold
- photocytotoxic activity at the lowest tested fluence ([5]; normoxia, 10 J cm^−2, both wavelengths (523 and 633 nm)): Submicromolar
- phototherapeutic index PIgreen ([1]; green 523 nm, ratio of dark to light EC50): 6700
- EC50 [1, 7]: 71.9 µM
- EC50 ([1]; read-out: light EC50, green light, green 523 nm, 100 J cm^−2): ~0.01 µM
- EC50 ([1]; read-out: light EC50, red light, red 633 nm, 100 J cm^−2): ~0.01 µM
- EC50 [1, 8]: 0.00131 µM
- phototherapeutic index PIvis ([1]; visible light, ratio of dark to light EC50): 55,000
- singlet oxygen quantum yield ΦΔ [6]: 70%
- phototherapeutic index (PI) in hypoxia (SK-MEL-28 cells; hypoxia 1% O2, across the three light conditions): ~70
- EC50 (SK-MEL-28 cells): 55.3 µM
- maximum tolerated dose (MTD) (female C57BL/6J mice): ≥ 200 mg/kg
- solubility in aqueous media relative to the dmb analogs [4]: less soluble

- solubility in high ionic strength aqueous media [4]: ≥ 1200 µM
Compound: [Os(dmb)2(IP-3T)]Cl2 [2–3T]

Compound: [Os(dmb)2(IP-4T)]Cl2 [2–4T]
- EC50 [1, 8]: 0.071 µM
- singlet oxygen quantum yield ΦΔ [6]: 56%
- PIgreen in hypoxia (SK-MEL-28 cells; hypoxia 1% O2, green light): 15
- maximum tolerated dose (MTD) (female C57BL/6J mice): ≥ 200 mg/kg
- solubility in high ionic strength aqueous media [4]: ≥ 1200 µM

Compound: [Os(dmb)3](Cl)2 [[Os(dmb)3]^2+, reference compound]
- EC50 [1, 7]: > 100 µM

Compound: [Os(phen)2(IP-4T)]Cl2
- PIvis in hypoxia ([3]; hypoxia, visible light): 90
